Measured values published in ChEMBL document CHEMBL1131164, “Potent cyano and carboxamido side-chain analogues of 1', 1'-dimethyl-delta8-tetrahydrocannabinol” (J Med Chem, 1998).

Assays:
[1] = organism: Mus musculus; test: Tested for the concentration that shows hypothermia as changes in rectal temperature (RT).; assay type: functional
[2] = organism: Mus musculus; test: Tested for the concentration for antinociception as measured by the tail-flick response (TF).; assay type: functional
[3] = organism: Mus musculus; test: Tested for the concentration for the inhibition of spontaneous activity (SA).; assay type: functional
[4] = target: Cannabinoid receptor 1 (Homo sapiens, UniProt P21554); test: Evaluated for its binding affinity towards Cannabinoid receptor 1 (CB1)
Sequence of Cannabinoid receptor 1 (P21554 whole entry): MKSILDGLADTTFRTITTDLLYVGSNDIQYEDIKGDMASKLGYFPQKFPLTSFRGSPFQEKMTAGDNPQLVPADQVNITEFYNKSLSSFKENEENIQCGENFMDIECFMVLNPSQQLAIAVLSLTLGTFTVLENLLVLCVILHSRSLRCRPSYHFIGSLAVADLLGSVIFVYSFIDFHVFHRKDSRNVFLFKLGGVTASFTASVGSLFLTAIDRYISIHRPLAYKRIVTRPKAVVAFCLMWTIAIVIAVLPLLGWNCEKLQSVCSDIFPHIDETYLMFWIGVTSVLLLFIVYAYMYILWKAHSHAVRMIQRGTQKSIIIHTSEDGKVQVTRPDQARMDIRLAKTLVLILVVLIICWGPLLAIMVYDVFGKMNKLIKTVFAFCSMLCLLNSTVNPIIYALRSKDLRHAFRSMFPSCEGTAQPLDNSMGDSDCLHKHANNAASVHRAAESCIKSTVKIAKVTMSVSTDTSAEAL

[5] = system: Mus musculus; test: The compound was tested for the concentration that shows hypothermia as changes in rectal temperature (RT) at a dose of 30 mg/kg.; assay type: functional
Method in brief: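 Mice, single intravenous tail-vein dose in ethanol:emulphor:saline 1:1:18 at 0.1 mL/10 g. Rectal temperature change (Δ°C) was measured in the same mouse as the other behavioural measures.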

[6] = system: Mus musculus; test: The compound was tested for the concentration for the inhibition of spontaneous activity (SA) at a dose of 30 mg/kg.; assay type: functional
Method in brief: (§1)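 Mice, single intravenous tail-vein dose in ethanol:emulphor:saline 1:1:18 at 0.1 mL/10 g. Several measures were taken in the same mouse. SA is % of control activity, and TF is %MPE with a 10-s maximum latency. Effect is expressed as percent of the Δ9-THC maximum (90% for SA, 100% for TF).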

[7] = system: Mus musculus; test: The compound was tested for the concentration for antinociception as measured by the tail-flick response (TF) at a dose of 30 mg/kg.; assay type: functional; method in brief: as §1
[8] = organism: Mus musculus; test: Tested for the concentration that shows ring immobility (RI).; assay type: functional
[9] = system: Mus musculus; test: The compound was tested for the concentration for the inhibition of spontaneous activity (SA) at a dose of 100 mg/kg.; assay type: functional; method in brief: as §1
[10] = system: Mus musculus; test: The compound was tested for the concentration for antinociception as measured by the tail-flick response (TF) at a dose of 60 mg/kg.; assay type: functional; method in brief: as §1

Row | SMILES | ED50 [1] [mg/kg] | ED50 [2] [mg/kg] | ED50 [3] [mg/kg] | Ki [4] [nM] | inhibition in vivo at 30 mg/kg [5] [%] | inhibition in vivo at 30 mg/kg [6] [%] | inhibition in vivo at 30 mg/kg [7] [%] | ED50 [8] [mg/kg] | inhibition in vivo at 100 mg/kg [9] [%] | inhibition in vivo at 60 mg/kg [10] [%]
1 | CC1=CC[C@@H]2[C@@H](C1)c1c(O)cc(C(C)(C)CCCCOc3ccc(C#N)cc3)cc1OC2(C)C | 4.24 | 1.15 | 0.1 | 3 |  |  |  |  |  | 
2 | CC1=CC[C@@H]2[C@@H](C1)c1c(O)cc(C(C)(C)CCCCC(=O)Nc3ccc(Cl)cc3)cc1OC2(C)C |  |  |  | 187 | -1.6 | 39 | 15 |  |  | 
3 | CC1=CC[C@@H]2[C@@H](C1)c1c(O)cc(C(C)(C)CCCCC(=O)NN3CCCCC3)cc1OC2(C)C | 0.17 | 0.16 | 0.04 | 1.2 |  |  |  |  |  | 
4 | CC1=CC[C@@H]2[C@@H](C1)c1c(O)cc(C(C)(C)CCCCCC#N)cc1OC2(C)C | 0.005 | 0.01 | 0.006 | 0.6 |  |  |  |  |  | 
5 | CC1=CC[C@@H]2[C@@H](C1)c1c(O)cc(C(C)(C)CCCCC(=O)Nc3ccc(S(N)(=O)=O)cc3)cc1OC2(C)C | 1.7 | 3.2 | 2.03 | 19 |  |  |  |  |  | 
6 | CC1=CC[C@@H]2[C@@H](C1)c1c(O)cc(C(C)(C)CCCCC(=O)Nc3ccc(Cl)cc3Cl)cc1OC2(C)C | 3.7 | 14 |  | 18 |  | 27 |  |  |  | 
7 | CC1=CC[C@@H]2[C@@H](C1)c1c(O)cc(C(C)(C)CCCCC(=O)NCCc3ccc(S(N)(=O)=O)cc3)cc1OC2(C)C | > 100 | > 100 |  | 29 |  |  |  | > 100 | 60 | 
8 | CC1=CC[C@@H]2[C@@H](C1)c1c(O)cc(C(C)(C)CCCCC(=O)NCc3ccc(S(N)(=O)=O)cc3)cc1OC2(C)C | 37 |  | 31 | 60 |  |  |  |  |  | 60
9 | CC1=CC[C@@H]2[C@@H](C1)c1c(O)cc(C(C)(C)CCCCC#N)cc1OC2(C)C | 0.19 | 0.0047 | 0.007 | 0.36 |  |  |  | 0.095 |  | 
10 | CC1=CC[C@@H]2[C@@H](C1)c1c(O)cc(C(C)(C)CCCC(O)C#N)cc1OC2(C)C (stereo not given in full) | 1.5 | 0.11 | 0.52 | 13 |  |  |  | 1.07 |  | 
11 | CC1=CC[C@@H]2[C@@H](C1)c1c(O)cc(C(C)(C)CCCCC(C#N)c3ccccc3)cc1OC2(C)C (stereo not given in full) | 4.2 | 1.4 | 6.51 | 9.2 |  |  |  | 5.05 |  | 
12 | CC1=CC[C@@H]2[C@@H](C1)c1c(O)cc(C(C)(C)CCCCC(=O)N(C)C)cc1OC2(C)C | 0.12 | 0.031 | 0.0015 | 0.86 |  |  |  |  |  | 
13 | CCN(CC)C(=O)CCCCC(C)(C)c1cc(O)c2c(c1)OC(C)(C)[C@@H]1CC=C(C)C[C@@H]21 | 0.4 | 0.1 | 0.09 | 13 |  |  |  |  |  | 
14 | CCCCCCC(C)(C)c1cc(O)c2c(c1)OC(C)(C)[C@@H]1CC=C(C)C[C@@H]21 | 0.04 | 0.04 | 0.07 | 0.77 |  |  |  | 0.05 |  | 
15 | CCCCCc1cc(O)c2c(c1)OC(C)(C)[C@@H]1CCC(C)=C[C@@H]21 [DRONABINOL] | 1.4 | 1.4 | 1 |  |  |  |  | 1.5 |  | 
